{"source": "paper PMC3747510", "about": "(Scientific Reports, 2013)", "key": {"SpLeuRS C399S": {"target": "T1, SpLeuRS C399S (Streptococcus pneumoniae serotype 4, UniProt Q97SS0, W399S)", "T1 sequence (Q97SS0 1-833 W399S)": "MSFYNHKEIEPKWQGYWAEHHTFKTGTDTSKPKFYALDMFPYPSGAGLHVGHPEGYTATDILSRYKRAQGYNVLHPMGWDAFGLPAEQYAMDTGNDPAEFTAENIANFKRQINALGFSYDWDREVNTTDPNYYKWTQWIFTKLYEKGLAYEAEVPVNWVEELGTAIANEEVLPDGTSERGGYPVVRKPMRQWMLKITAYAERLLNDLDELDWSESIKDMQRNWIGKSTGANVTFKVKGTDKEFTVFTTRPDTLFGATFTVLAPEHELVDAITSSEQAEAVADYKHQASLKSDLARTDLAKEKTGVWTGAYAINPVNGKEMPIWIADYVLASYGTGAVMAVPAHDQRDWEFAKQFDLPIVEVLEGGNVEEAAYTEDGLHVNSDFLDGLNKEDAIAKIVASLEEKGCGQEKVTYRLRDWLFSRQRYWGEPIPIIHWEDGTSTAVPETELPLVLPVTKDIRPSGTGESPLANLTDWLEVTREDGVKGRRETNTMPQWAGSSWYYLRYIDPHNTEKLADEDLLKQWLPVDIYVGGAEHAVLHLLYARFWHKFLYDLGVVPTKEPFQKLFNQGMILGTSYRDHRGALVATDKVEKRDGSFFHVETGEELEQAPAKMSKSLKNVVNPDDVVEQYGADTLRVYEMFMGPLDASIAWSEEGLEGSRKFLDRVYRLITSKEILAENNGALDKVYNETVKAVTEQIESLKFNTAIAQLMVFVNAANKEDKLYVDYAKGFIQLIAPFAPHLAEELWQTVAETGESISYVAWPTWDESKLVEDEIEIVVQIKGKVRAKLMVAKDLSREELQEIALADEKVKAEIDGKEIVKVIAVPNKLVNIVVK", "assay": "Aminoacylation and deacylation by SpLeuRS C399S mutant", "type": "biochemical", "conditions": "50 μM ZCL039"}, "HEK 293": {"tested_on": "HEK 293", "assay": "Cell proliferation assay", "type": "cell-based", "conditions": "Homo sapiens, HEK293, read-out: IC50, Human cell lines, HEK 293", "method_in_brief": "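Cells in DMEM/10% FBS, 37°C, 5% CO2. Seeded from 1 × 10^5 cells/mL and allowed to adhere overnight. Test compound added at 2.5–100 μg/mL (0.5% DMSO final), five wells per concentration. Incubated 0, 24, 48 or 72 h, then 4 h with MTS/PMS (20:1), and A492 read. DMSO and medium-only controls. IC50 by nonlinear regression against log concentration.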"}, "SpLeuRS": {"target": "T2, SpLeuRS (Streptococcus pneumoniae serotype 4, UniProt Q97SS0)", "T2 sequence (Q97SS0 1-833)": "T1 sequence (Q97SS0 1-833 W399S) with S399W", "assay": "Inhibitory kinetics of SpLeuRS aminoacylation", "type": "biochemical", "conditions": "for Ki: 2 nM SpLeuRS", "method_in_brief": "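Test compound at 0, 2 or 8 μM. Substrate-velocity data were linearized by reciprocal fitting into Lineweaver-Burk plots to derive kinetic constants and inhibition mode.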"}, "[1]": {"target": "T3, S. pneumoniae LeuRS (SpLeuRS) (Streptococcus pneumoniae serotype 4, UniProt Q97SS0)", "T3 sequence (Q97SS0 1-833)": "T1 sequence (Q97SS0 1-833 W399S) with S399W", "assay": "Aminoacylation inhibition", "type": "biochemical", "method_in_brief": "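Aminoacylation at 37°C with [3H]leucine, started with 4 mM ATP, in Tris-HCl pH 7.5 buffer. Each LeuRS was used at equal activity, i.e. forming 10 pmol Leu-tRNALeu in 5 min. At least six test-compound concentrations were tested. IC50 was taken from a fitted dose-response curve, as the mean of at least two independent experiments.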"}, "S. pneumoniae": {"tested_on": "S. pneumoniae", "assay": "Broth microdilution MIC, S. pneumoniae", "type": "cell-based", "conditions": "Streptococcus pneumoniae, 24 h, read-out: MIC, Bacteria, S. pneumoniae", "method_in_brief": "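S. pneumoniae clinical isolate, from paediatric community-acquired pneumonia. CLSI M7-A7 broth microdilution in Mueller Hinton broth with 2.5% lysed sheep blood, inoculum about 2 × 10^8 CFU/mL. Serial test-compound dilutions, 37°C for 24 h. MIC was the lowest concentration suppressing visible growth.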"}}, "note": "Where a chain is given by its changes, count along the chain named.", "data": [{"molecule": "OB1OCc2ccc(C(O)c3ccccc3)cc21", "note": "(centres unmarked) [ZCL039, [6-(1-phenyl-1-hydroxylmethyl)]-1,3-dihydro-1-hydroxy-2,1-benzoxaborole]", "values": [{"measurement": "Sensitivity of C399S mutant to ZCL039", "setting": "SpLeuRS C399S", "result": "comparable to the wild-type SpLeuRS"}, {"measurement": "IC50", "setting": "HEK 293", "result": "> 200", "unit": "µM"}, {"measurement": "kcat of SpLeuRS, substrate ATP", "setting": "SpLeuRS; +2 μM ZCL039", "result": "6.35 ± 0.65", "unit": "s⁻¹"}, {"measurement": "kcat of SpLeuRS, substrate Leu", "setting": "SpLeuRS; +2 μM ZCL039", "result": "6.44 ± 0.55", "unit": "s⁻¹"}, {"measurement": "kcat of SpLeuRS, substrate SptRNALeu", "setting": "SpLeuRS; +2 μM ZCL039", "result": "6.62 ± 0.48", "unit": "s⁻¹"}, {"measurement": "kcat of SpLeuRS, substrate ATP", "setting": "SpLeuRS; +8 μM ZCL039", "result": "2.80 ± 0.32", "unit": "s⁻¹"}, {"measurement": "kcat of SpLeuRS, substrate Leu", "setting": "SpLeuRS; +8 μM ZCL039", "result": "2.61 ± 0.16", "unit": "s⁻¹"}, {"measurement": "kcat of SpLeuRS, substrate SptRNALeu", "setting": "SpLeuRS; +8 μM ZCL039", "result": "2.89 ± 0.24", "unit": "s⁻¹"}, {"measurement": "Ki", "setting": "SpLeuRS; substrate ATP", "result": "2.63 ± 0.26", "unit": "µM"}, {"measurement": "Ki", "setting": "SpLeuRS; substrate Leu", "result": "2.65 ± 0.22", "unit": "µM"}, {"measurement": "Mode of inhibition with respect to ATP and Leu", "setting": "SpLeuRS; Km unaffected, maximum rates decreased", "result": "noncompetitive"}, {"measurement": "Mode of inhibition with regard to tRNALeu", "setting": "SpLeuRS; apparent Km and rate both reduced", "result": "uncompetitive"}, {"measurement": "IC50", "setting": "[1]", "result": "1.72 ± 0.05", "unit": "µM"}, {"measurement": "MIC", "setting": "S. pneumoniae", "result": 5, "unit": "µg/mL"}]}]}
